T cruzi inh: blocks replication of Trypanosoma cruzi; inhibition, % (concentration not given with the values); 300,000 tested, 1.4% active; AID 1885; T. cruzi beta-gal in NIH3T3, luminescence, 90 h;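 active = mean inhibition across valid replicates above about 55%, limit read from the data; inconclusive = mean below that limit but half or more replicates reach it; inactive = mean below it, under half of replicates reach it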;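 note: signal also drops with host cell toxicity which is not excluded here; higher percent means less beta-gal luminescence so fewer parasites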
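Test system: β-gal T. cruzi (Tulahuen C4) inside NIH/3T3 cells / Quantity: 5,000 cells/well / Measured by: luminescence from GalScreen with 0.05% NP40, read after 60 min / Medium: DMEM plus 2% FBS / Measure: parasite load inhibition, % / Reagent: Tulahuen C4 trypomastigotes, 5000/well / Schedule: co-culture of at least 90 h after 3 h attachment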
CSC inhib: blocks cancer stem cells; cancer stem cell-like cells viability, luminescence; inhibition, % at 7.5 µM; 300,000 tested, 1.1% active; AID 2717; in the data active = inhibition above about 75%; inconclusive = no clear call, values can overlap the other calls; tested in HMLE shEcad cells
Beta cell apopt: blocks beta cell apoptosis; protection from apoptosis, % (no concentration beside the values); INS-1E cytokine-induced death, ATP luminescence, 48 h; percent of positive-control rescue, neutral wells zero; 300,000 tested, 0.8% active; AID 435005;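 active = Every replicate reaches about 75%, or at least half do and their mean reaches it too, limit read from the data; inconclusive = At least half of replicates reach the limit but their mean does not; inactive = Under half of replicates reach the limit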;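 note: higher means more ATP so stronger rescue from cytokine killing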
SKKanGAS inh: inhibitors of SKKanGAS S. pyogenes growth in kanamycin (SK-promoter or general growth effect). BacTiter-Glo, 6 h. inhibition, % at 7.5 µM. 300,000 tested, 1.3% active. AID 1662;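 active = mean replicate score, as percent of positive control median, at least 50; inconclusive = mean below 50 but one replicate at or above 50; inactive = mean and every replicate below 50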;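 note: strain carries kanamycin resistance gene driven by streptokinase promoter and grows in 40 µg/ml kanamycin; loss of luminescence reflects streptokinase promoter inhibition or plain growth inhibition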
Calb FLC: C. albicans growth modulation with fluconazole; C. albicans CaCi-2 + fluconazole, Alamar Blue growth, 48 h; growth inhibition, % (test concentration not listed); 300,000 tested, 0.57% active;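 active = growth inhibition above about 58% in most replicates, limit read from the data, passing the limit was not always enough; inconclusive = exactly half the replicates above a set limit; inactive = most replicates below a set limit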;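 note: all wells also contain fluconazole at 8 µg/ml as a sub-toxic cotreatment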
Mdm2 MdmX PPI: inhibitors of human Mdm2/MdmX interaction. inhibition, % at 8 µM. O15151+Q00987. SaOS-2 split-luciferase Mdm2/MdmX complementation, luminescence. AID 485346. 330,000 tested, 3% active;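 active = inhibition of at least 50% at 8 µM in the primary screen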
Target sequence (O15151 whole entry, looked up): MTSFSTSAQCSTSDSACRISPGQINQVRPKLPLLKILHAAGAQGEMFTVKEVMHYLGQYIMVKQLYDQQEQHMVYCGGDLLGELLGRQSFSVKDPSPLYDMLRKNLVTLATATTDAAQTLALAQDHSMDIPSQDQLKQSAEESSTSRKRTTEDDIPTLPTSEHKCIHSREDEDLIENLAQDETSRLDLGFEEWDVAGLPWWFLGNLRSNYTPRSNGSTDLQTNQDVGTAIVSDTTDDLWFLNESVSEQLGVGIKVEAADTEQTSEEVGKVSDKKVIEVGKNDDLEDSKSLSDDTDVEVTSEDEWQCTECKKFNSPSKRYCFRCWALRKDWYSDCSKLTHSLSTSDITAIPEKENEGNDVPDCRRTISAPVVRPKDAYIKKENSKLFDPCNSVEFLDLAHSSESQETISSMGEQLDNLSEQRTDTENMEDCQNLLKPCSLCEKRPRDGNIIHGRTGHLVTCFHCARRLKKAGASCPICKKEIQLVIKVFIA
Target sequence (Q00987 whole entry, looked up): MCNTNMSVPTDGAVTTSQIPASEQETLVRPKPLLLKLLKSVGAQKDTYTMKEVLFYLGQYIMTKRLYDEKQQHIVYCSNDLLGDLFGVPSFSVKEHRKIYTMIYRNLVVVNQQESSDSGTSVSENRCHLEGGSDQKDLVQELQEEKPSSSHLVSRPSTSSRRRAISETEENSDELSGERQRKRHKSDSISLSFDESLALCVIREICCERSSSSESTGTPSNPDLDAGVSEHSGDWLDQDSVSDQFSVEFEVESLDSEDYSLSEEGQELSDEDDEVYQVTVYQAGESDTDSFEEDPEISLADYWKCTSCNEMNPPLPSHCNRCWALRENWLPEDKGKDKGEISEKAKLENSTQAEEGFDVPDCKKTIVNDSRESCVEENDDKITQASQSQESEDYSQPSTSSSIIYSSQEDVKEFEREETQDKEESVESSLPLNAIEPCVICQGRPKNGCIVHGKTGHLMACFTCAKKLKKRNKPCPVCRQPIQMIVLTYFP
Numbers stand for hits; - = inactive; ? = inconclusive; . = not tested or not shown. This is a sample that favours compounds with a hit; in the whole collection about 5.7% have one here.

SMILES	T cruzi inh	CSC inhib	Beta cell apopt	SKKanGAS inh	Calb FLC	Mdm2 MdmX PPI
CC(C)(C)c1ccc(OCC(=O)Nc2ccc(C(=O)Nc3ccccc3C(=O)O)cc2)cc1	-	-	-	82.5	-	-
COc1cc(/C=N/Nc2ccc(F)cc2F)cc(OC)c1OC	-	-	-	-	126	-
CC1=C(C(=O)OC2CCCCC2)C(c2cccnc2)n2nnnc2N1 (stereo not given)	59	-	-	-	-	-
COC(=O)c1ccc(-c2nc(CN3CCN(Cc4cccc(C)c4)CC3)c(C)o2)cc1	57.2	-	-	-	-	-
O=C(/C=C1\NC2(CCCC2)Cc2ccccc21)C(=O)N/N=C/c1ccccc1O	-	.	.	95.6	95.3	-
Cc1cccc(C)c1NC(=O)Cn1cc(C=O)c2ccccc21	-	-	-	-	-	-
O=C(COC(=O)/C=C/c1cccc(F)c1)NC(=O)NC1CCCC1	.	-	-	.	.	-
O=C(COc1ccccc1)Nc1nc(-c2cccnc2)cs1	.	.	-	.	.	-
CC(C)c1ccc(N2C(=O)CC(Sc3ncn[nH]3)C2=O)cc1 (stereo not given)	-	-	.	-	-	-
O=C(NC(=S)NCc1cccnc1)c1ccccc1F	-	.	-	-	-	-
CC1CCCC(C)N1C(=O)COC(=O)c1cccnc1Cl (stereo not given)	.	-	-	.	.	-
Cc1cnc(C(=O)Nc2cccc3cccnc23)cn1	66	.	.	-	-	.
COc1cccc(C2C3=C(N=C4SCC(=O)N42)c2ccccc2CC3)c1OC (stereo not given)	-	-	-	-	?	-
COc1cc(CC(=O)Nc2nccs2)cc(OC)c1OC	-	-	-	-	105.7	-
COc1ccccc1C1NC=C([N+](=O)[O-])C=C1[N+](=O)[O-] (stereo not given)	77.5	.	-	-	-	-
O=C(Cn1ncc(Cl)c(Cl)c1=O)NC1CCS(=O)(=O)C1 (stereo not given)	-	-	-	-	-	-
O=c1[nH]c(/C(Cl)=C/c2cc(Cl)ccc2O)nc2cc(Cl)ccc12	-	101.2	-	-	-	-
Cc1ccc2nc(N3C(=O)C(O)=C(C(=O)c4ccco4)C3c3ccc(O)cc3)sc2c1 (stereo not given)	-	-	-	-	-	-
O=C(/C=C(\c1ccc(Cl)cc1)n1cncn1)c1ccc(Cl)cc1	65	-	-	-	-	-
CCOC(=O)C1(Cc2ccccc2)C(=O)N(CCCN(C)C)c2ccccc21 (stereo not given)	-	-	-	-	-	-
COc1ccc(/C=N/NC(=O)c2cc(C(C)(C)C)[nH]n2)cc1COc1ccc(F)cc1F	-	-	-	61	-	-
CN(N)c1nc(-c2ccccc2)nnc1C(F)(F)F	-	-	-	-	-	-
CC1CCCN(C(=S)SCC(=O)c2cc(Br)cc(Br)c2O)C1 (stereo not given)	-	-	-	56	-	-
S=c1sc2c(Cl)ncnc2n1-c1ccccc1	59.1	.	.	-	-	.
NNC(=O)c1cccc(Cn2cc(Br)c([N+](=O)[O-])n2)c1	-	-	-	-	-	-
SMILES	T cruzi inh	CSC inhib	Beta cell apopt	SKKanGAS inh	Calb FLC	Mdm2 MdmX PPI
CCCCNC(=O)C(CC)(ONc1ccccc1C(F)(F)F)c1ccccc1OC (stereo not given)	.	-	-	.	.	-
CCC(=O)Nc1ccc(C(=O)CN2C(=O)NC3(CCOc4ccccc43)C2=O)cc1 (stereo not given)	.	.	-	.	.	-
Cc1ccc(CC2SC(N=C(N)N)=NC2=O)cc1 (stereo not given)	-	-	-	-	-	-
c1ccc(-c2n[nH]c3c2CCC3)cc1	-	-	-	-	-	-
CC(=O)O/N=C/c1c(N2CCOCC2)n(C)c2ccccc12	61	-	-	-	99	-
O=S(=O)(NC1C2CC3CC(C2)CC1C3)c1ccc(F)cc1 (stereo not given)	.	.	.	.	.	-
CCCOc1ccc(Cc2c(Cl)nc(SC)nc2OC)cc1	-	-	-	53.1	-	-
CCOc1ccc(C(=O)NCC(=O)N2CCN(c3ccccc3O)CC2)cc1	-	-	-	-	-	-
Oc1cccc(C(O)CNCc2ccc(OCc3ccc(Cl)cc3Cl)cc2)c1 (stereo not given)	-	78.1	-	-	-	-
COc1ccc2nc(Nc3ccc4c(c3)OCO4)sc2c1	-	-	-	-	-	-
CN(C)S(=O)(=O)c1ccc(NC(=O)N2CCN(c3cccc(C(F)(F)F)c3)CC2)cc1	55	-	-	-	-	-
COc1cc2c(cc1O)CC[n+]1cc3c(OC)c(OC)ccc3cc1-2	-	-	-	-	99.1	-
COCc1cc(CN2CCCC(C(=O)Nc3cccc(-n4cnnn4)c3)C2)ccc1OC (stereo not given)	70	-	-	-	-	-
Cc1ccc(NC(=O)CCn2c(=O)c3cccn3c3ccccc32)c(C)c1	-	-	-	-	-	-
Cc1cc(Cn2ccnc2)c(C)cc1Cn1ccnc1	59	-	-	-	-	-
C=CCN(C(=O)CCC(=O)Nc1cc(C)on1)C(C(=O)NC1CCCC1)c1ccc(CC)cc1 (stereo not given)	-	-	-	-	-	-
CCn1c(=O)c(C(=O)NNC(=O)c2cccc(Cl)c2)c(O)c2ccccc21	-	.	-	103	-	-
COc1ccc(C(=O)NC(=S)Nc2cccc(NC(=O)c3ccco3)c2)cc1[N+](=O)[O-]	-	-	-	-	-	-
Cc1c(NC(=O)Nc2cc(F)c(F)cc2Cl)c(=O)n(-c2ccccc2)n1C	-	-	-	-	-	-
Cc1ccccc1Oc1nc(-c2ccccn2)nc2ccccc12	-	-	87.6	103.5	-	-
O/C(=C\c1nc2ccccc2[nH]1)c1cccs1	-	.	-	-	-	-
Cc1cc(/C=C2/C(=N)N3C(=NC2=O)SN=C3S(C)(=O)=O)c(C)n1-c1ccccc1F	-	-	-	56	-	-
Fc1cccc(C2NN=C(c3ccccc3)S2)c1 (stereo not given)	-	-	-	-	-	-
O=C(Nc1ccc(NC(=O)c2ccc([N+](=O)[O-])cc2[N+](=O)[O-])cc1)c1ccco1	-	-	-	-	-	-
COc1ccc(/C=N/OCC(=O)N2CC3(C)CC2CC(C)(C)C3)cc1 (stereo not given)	-	110	-	-	?	-
COc1ccc2nc(N/C(N)=N/C(=S)Nc3ccccc3)nc(C)c2c1	-	.	-	-	-	-
COc1ccc(Cn2c(C3CCCCC3)nc3c(c(=O)c4ccccc4n3C)c2=O)cc1	?	-	-	70	-	-
CC(C)(C)C1CC=C2C(C#N)=C(N)C(C#N)(C#N)C(c3cccs3)C2C1 (stereo not given)	-	-	-	54	-	-
Cc1cccc(N2CCN(C(=S)Nc3ccc4nc(N5CCN(C)CC5)cc(C)c4c3)CC2)c1C	65	.	.	-	-	.
COc1cc(CN2CCCC(C(=O)c3ccccc3SC)C2)cc(OC)c1 (stereo not given)	68.4	-	-	-	-	-

Screens as filed in PubChem.
